A selection follows.
Apaf-1 act – activators of human Apaf-1 apoptosome, primary screen, biochemical, DEVD-Rh110 fluorescence, uHTS; Apoptotic protease-activating factor 1 (Homo sapiens), O14727; Apaf-1 apoptosome caspase-3 activation; hits give low values; activity change, negative = activation, % at 20 µM; 0.31% of 330,000 active; AID 489031, 2010;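 active = activity change at or below -40% at 20 µM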
Target sequence (O14727 whole entry, looked up): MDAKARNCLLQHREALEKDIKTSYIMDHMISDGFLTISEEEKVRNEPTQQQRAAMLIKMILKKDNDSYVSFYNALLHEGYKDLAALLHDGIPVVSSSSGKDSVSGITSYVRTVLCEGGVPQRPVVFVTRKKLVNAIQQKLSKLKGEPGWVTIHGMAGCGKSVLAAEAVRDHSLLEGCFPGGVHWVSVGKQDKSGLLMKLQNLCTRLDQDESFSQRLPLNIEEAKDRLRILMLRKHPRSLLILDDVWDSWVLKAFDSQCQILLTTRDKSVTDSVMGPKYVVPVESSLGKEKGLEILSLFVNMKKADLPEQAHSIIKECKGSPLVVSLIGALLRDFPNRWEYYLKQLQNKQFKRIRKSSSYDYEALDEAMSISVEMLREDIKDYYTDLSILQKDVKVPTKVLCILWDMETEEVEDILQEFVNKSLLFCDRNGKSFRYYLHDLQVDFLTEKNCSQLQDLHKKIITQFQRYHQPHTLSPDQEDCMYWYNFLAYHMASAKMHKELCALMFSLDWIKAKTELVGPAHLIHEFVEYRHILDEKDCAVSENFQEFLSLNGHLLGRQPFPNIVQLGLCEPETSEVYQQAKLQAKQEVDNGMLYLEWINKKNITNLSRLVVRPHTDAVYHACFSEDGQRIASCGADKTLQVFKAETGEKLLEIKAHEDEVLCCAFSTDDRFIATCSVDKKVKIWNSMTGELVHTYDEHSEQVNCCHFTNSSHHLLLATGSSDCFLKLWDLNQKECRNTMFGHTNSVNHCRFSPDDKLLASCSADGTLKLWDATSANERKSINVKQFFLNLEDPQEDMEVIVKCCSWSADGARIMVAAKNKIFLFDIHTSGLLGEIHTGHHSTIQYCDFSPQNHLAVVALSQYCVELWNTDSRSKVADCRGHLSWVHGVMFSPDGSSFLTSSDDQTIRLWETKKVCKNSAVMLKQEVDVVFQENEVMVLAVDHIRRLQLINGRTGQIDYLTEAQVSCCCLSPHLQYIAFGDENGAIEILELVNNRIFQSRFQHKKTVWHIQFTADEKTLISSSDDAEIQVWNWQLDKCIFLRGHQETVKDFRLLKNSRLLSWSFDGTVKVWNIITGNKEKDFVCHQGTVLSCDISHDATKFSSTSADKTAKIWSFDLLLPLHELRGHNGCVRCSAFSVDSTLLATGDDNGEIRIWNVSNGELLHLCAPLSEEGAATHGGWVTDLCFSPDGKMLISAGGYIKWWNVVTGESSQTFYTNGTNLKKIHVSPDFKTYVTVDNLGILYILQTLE
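Schedule: 30 min preincubation, 50 min reaction, room temperature / System: biochemical Apaf-1 apoptosome reconstitution / Medium: 20 mM HEPES pH 7.5 with CHAPS, BSA / Evaluation: Caspase-3 cleavage activity downstream of Apaf-1 activation / Detection: Caspase-3-released Rh110 fluorescence, 540 nm emission, 480 nm excitation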
Rh110 interf act – Rh110 fluorescence interference by putative Apaf-1 activators, confirmation, artefact control for Apaf-1 activator project, biochemical, 20 µM; quenched caspase reaction, Ex480/Em540; 980 tested, under 10 active; fluorescence interference (activity change), % at 20 µM, hits read low; shares compounds with Apaf-1 act;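 active = mean activity change at or below -40% when tested at 20 µM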
Apaf-1 act conf2 – Apaf-1 activators, single-dose retest, confirmation, biochemical, fluorescence, DEVD-Rh110, 20 µM | shares compounds with Apaf-1 act | activity change, negative = activation, % at 20 µM | 5% of 980 active | reconstituted apoptosome caspase-3 activity; hits give low values;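 active = mean activity change at or below -40%, meaning activation of 40% or more, at 20 µM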
A number is an active result; i = inactive.

SMILES	Apaf-1 act	others
COCCCn1c(N)c(C(=O)NCc2ccco2)c2nc3ccccc3nc21	i
COCCCn1c(N)c(C(=O)Nc2sc3c(c2C(=O)OC)CCCC3)c2nc3ccccc3nc21	i
COC(=O)C1=C(c2ccc(F)cc2OCc2ccccc2)C[C@@H]2CC[C@H]1N2C(=O)NC1CCN(Cc2ccccc2)CC1	i
NS(=O)(=O)c1ccc(N=Nc2c(O)[nH]c(=S)[nH]c2=O)cc1	-138	Rh110 interf act=i;Apaf-1 act conf2=i
CCCCOP(=O)(CN1CCOCC1)OCCCC	-278	Rh110 interf act=i;Apaf-1 act conf2=i
Nc1c(C(=O)OCc2ccccc2)c2nc3ccccc3nc2n1Cc1cccs1	i
CCC(C)NC(=O)c1c(N)n(CCCOC)c2nc3ccccc3nc12 (stereo not drawn)	i
O=[N+]([O-])c1ccc(N2CCCNCC2)c2ncccc12	i
CCC(C)NC(=O)c1c(N)n(CC2CCCO2)c2nc3ccccc3nc12 (stereo not drawn)	i
CC(Cc1ccccc1)NC(=O)NC(C)Cc1ccccc1 (stereo not drawn)	-182	Rh110 interf act=i;Apaf-1 act conf2=i
O=C(c1ccc2c(c1)ncn2-c1ccc(F)cc1F)N1CCC2(CC1)OCCO2	-76	Rh110 interf act=i;Apaf-1 act conf2=i
COCCNC(=O)c1c(NC(=O)c2ccco2)n(Cc2ccccc2)c2nc3ccccc3nc12	i
CCCN1CCc2cc(O)cc3c2[C@H]1Cc1ccc(O)c(O)c1-3	i
CCCCn1c(NC(=O)c2ccc(Br)o2)c(C(=O)OCC)c2nc3ccccc3nc21	i
O=[N+]([O-])c1ccc(NCc2ccc(Cl)cc2)c2ccncc12	i
COc1cc2c3c(c1OC)Oc1ccc(cc1)C[C@H]1c4c(cc(OC)c(OC)c4Oc4ccc(cc4)C[C@@H]3N(C)CC2)CCN1C	i
CC(NC(C)(C)C)C(=O)c1cccc(Cl)c1 (stereo not drawn)	i
Cn1ncnc2c(=O)n(C)c(=O)nc1-2	i
CCCCCCCCCCCCCCCC[N+](C)(C)C	i
N=c1n(CCO)c2ccccc2n1Cc1ccccc1	-113	Rh110 interf act=i;Apaf-1 act conf2=i
C[n+]1c(-c2ccccc2)c2cc(N)ccc2c2ccc(N)cc21	i
Nc1c(C(=O)NCCN2CCOCC2)c2nc3ccccc3nc2n1Cc1ccccc1	i
COc1ccc2c(c1)NP(=S)(Oc1ccccc1)N2 (stereo not drawn)	i
C=CCN1C(=O)NC(=O)C(Cc2ccc(OC)c(OC)c2)C1=O (stereo not drawn)	-549	Rh110 interf act=i;Apaf-1 act conf2=i
COC(=O)C1=C(c2cccc(OCc3ccccc3)c2)C[C@@H]2CC[C@H]1N2C(=O)NC1CCN(Cc2ccccc2)CC1	i
SMILES	Apaf-1 act	others
N#Cc1ccc(/C=C/C(=O)O)cc1	-499	Rh110 interf act=i;Apaf-1 act conf2=i
O=[N+]([O-])c1ccc(NCCCN2CCOCC2)c2ncccc12	i
COc1cc2c(cc1O)[C@@H]1Cc3ccc(OC)c(O)c3CN1CC2	i
Cc1[nH]n(-c2ccccc2)c(=O)c1C(c1ccc([N+](=O)[O-])cc1)c1c(C)[nH]n(-c2ccccc2)c1=O	i
CC(C)CC(N(C)C)C1(c2ccc(Cl)cc2)CCC1 (stereo not drawn)	i
CCC(C)NC(=O)c1c(N)n(Cc2ccc3c(c2)OCO3)c2nc3ccccc3nc12 (stereo not drawn)	i
NCCc1ccc(OCc2ccccc2)c(OCc2ccccc2)c1	i
COCCCn1c(N)c(C(=O)OC(C)COC)c2nc3ccccc3nc21 (stereo not drawn)	i
O=S1(=O)N(CCN2CC=C(c3c[nH]c4cc(F)ccc34)CC2)c2cccc3c2N1CCC3	i
Ic1ccccc1CN[C@@H]1C2CCN(CC2)[C@@H]1C(c1ccccc1)c1ccccc1	i
COC(=O)C1=C(c2ccc(Cl)c(C(F)(F)F)c2)C[C@@H]2CC[C@H]1N2C(=O)NCCOc1ccc(OC)cc1	i
CN1CCc2cc3c(c4c2C1Cc1ccccc1-4)OCO3 (stereo not drawn)	i
Cc1ccc(-c2ccc(=O)n(CCC(=O)N3CCC4(CC3)OCCO4)n2)cc1	-49	Rh110 interf act=i;Apaf-1 act conf2=i
Cc1c2ccncc2c(C)c2c1[nH]c1ccccc12	i
CC(C)CCNC(=O)c1c(N)n(CC2CCCO2)c2nc3ccccc3nc12 (stereo not drawn)	i
O=C1N(CN2CCOCC2)c2ccccc2C1(O)c1c[nH]c2ccccc12 (stereo not drawn)	-80	Rh110 interf act=i;Apaf-1 act conf2=i
CN[C@H]1C[C@H]2O[C@@](C)([C@H]1OC)n1c3ccccc3c3c4c(c5c6ccccc6n2c5c31)C(=O)NC4	i
CN(C)[C@@H]1C(=O)C(C(N)=O)=C(O)[C@@]2(O)C(=O)C3=C(O)c4c(O)cccc4[C@@](C)(O)C3[C@H](O)C12 (stereo partly drawn)	i
c1ccc(CCCN2CCN(CCOC(c3ccccc3)c3ccccc3)CC2)cc1	i
COCCCn1c(N)c(C(=O)Nc2ccccc2)c2nc3ccccc3nc21	i

Screens deposited in PubChem by Sanford-Burnham Center for Chemical Genomics.
